ChEMBL document CHEMBL1150387, “Development and experimental validation of a docking strategy for the generation of kinase-targeted libraries” (J Med Chem, 2008)

Key:
[1] = target: Tyrosine-protein kinase ABL1 (Homo sapiens) (UniProt P00519); assay: Inhibition of Abl at 10 uM by HTRF assay relative to control
In short: (§1)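 HTRF kinase assay, one panel of kinases. Inhibitor stock 50 µM in 100% DMSO; tested at 10 µM. ATP and substrate at final levels near Km. Final buffer: 50 mM Hepes/NaOH pH 7.4, 40 µM Na3VO4, 0.005% Tween-20, 1 mM DTT, MnCl2 or MgCl2 at kinase-dependent levels. Started by adding ATP/substrate. Reaction run at room temperature, time varied by kinase. Detection mix in 50 mM Hepes pH 7.4, 0.1% BSA, 150 mM KF, incubated ≥1 h at room temperature. Activity expressed as % of uninhibited control; n=2.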

[2] = target: T1, Inhibitor of nuclear factor kappa-B kinase subunit beta (Homo sapiens) (UniProt O14920); assay: Inhibition of IKK-beta at 10 uM by HTRF assay relative to control; in short: as §1
T1 sequence (whole entry): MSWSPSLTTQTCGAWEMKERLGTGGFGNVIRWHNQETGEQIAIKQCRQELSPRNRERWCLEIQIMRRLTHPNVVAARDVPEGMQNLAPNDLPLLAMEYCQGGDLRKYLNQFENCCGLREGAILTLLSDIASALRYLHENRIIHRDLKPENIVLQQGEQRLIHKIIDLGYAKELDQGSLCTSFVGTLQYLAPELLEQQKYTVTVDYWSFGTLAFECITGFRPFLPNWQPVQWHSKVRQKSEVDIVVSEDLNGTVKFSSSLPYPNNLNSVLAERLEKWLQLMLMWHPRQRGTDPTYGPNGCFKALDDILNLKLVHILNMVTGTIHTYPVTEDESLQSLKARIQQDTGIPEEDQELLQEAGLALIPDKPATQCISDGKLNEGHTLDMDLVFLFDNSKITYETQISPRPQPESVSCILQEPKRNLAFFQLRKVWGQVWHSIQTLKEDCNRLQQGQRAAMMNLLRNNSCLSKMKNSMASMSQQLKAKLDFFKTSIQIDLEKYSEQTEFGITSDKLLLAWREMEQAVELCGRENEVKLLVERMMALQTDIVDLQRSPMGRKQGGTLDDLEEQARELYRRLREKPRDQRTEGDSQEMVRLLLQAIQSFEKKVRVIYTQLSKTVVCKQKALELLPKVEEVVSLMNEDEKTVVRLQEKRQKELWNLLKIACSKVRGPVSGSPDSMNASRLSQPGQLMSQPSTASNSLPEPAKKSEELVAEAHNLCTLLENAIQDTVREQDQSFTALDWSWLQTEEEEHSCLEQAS

[3] = target: Protein-tyrosine kinase 6 (Homo sapiens) (UniProt Q13882); assay: Inhibition of Brk at 10 uM by HTRF assay relative to control; in short: as §1
[4] = target: T2, Tyrosine-protein kinase ZAP-70 (Homo sapiens) (UniProt P43403); assay: Inhibition of ZAP70 at 10 uM by HTRF assay relative to control; in short: as §1
T2 sequence (whole entry): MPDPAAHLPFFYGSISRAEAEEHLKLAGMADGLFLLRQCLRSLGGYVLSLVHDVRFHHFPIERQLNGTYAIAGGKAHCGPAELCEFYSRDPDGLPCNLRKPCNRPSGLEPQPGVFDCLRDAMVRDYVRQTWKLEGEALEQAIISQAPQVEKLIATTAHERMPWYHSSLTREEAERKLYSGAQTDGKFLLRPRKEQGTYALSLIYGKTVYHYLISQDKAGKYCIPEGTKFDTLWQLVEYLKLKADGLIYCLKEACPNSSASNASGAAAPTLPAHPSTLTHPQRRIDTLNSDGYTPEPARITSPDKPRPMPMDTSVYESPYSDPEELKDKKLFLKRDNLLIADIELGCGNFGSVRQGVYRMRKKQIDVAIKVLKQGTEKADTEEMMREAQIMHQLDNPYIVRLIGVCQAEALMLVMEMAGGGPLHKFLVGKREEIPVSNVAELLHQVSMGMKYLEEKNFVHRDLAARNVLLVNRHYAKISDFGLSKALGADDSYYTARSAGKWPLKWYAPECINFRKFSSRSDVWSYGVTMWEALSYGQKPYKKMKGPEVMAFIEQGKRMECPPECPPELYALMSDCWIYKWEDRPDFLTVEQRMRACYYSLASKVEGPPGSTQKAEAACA

[5] = target: T3, Mitogen-activated protein kinase 12 (Homo sapiens) (UniProt P53778); assay: Inhibition of p38-gamma at 10 uM by HTRF assay relative to control; in short: as §1
T3 sequence (whole entry): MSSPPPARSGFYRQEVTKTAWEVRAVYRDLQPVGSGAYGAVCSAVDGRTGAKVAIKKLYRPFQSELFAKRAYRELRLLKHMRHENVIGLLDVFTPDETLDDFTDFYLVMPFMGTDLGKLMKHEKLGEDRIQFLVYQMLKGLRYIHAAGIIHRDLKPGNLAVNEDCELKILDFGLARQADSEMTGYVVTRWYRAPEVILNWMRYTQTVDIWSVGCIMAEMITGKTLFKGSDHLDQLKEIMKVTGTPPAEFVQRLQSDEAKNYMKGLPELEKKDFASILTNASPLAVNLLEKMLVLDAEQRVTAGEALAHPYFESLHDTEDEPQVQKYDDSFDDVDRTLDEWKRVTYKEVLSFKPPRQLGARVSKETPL

[6] = Inhibition of IRK at 10 uM by HTRF assay relative to control; in short: as §1
[7] = target: Tyrosine-protein kinase Lyn (Homo sapiens) (UniProt P07948); assay: Inhibition of Lyn at 10 uM by HTRF assay relative to control; in short: as §1
[8] = target: Mitogen-activated protein kinase 14 (Homo sapiens) (UniProt Q16539); assay: Inhibition of p38alpha at 10 uM by HTRF assay relative to control; in short: as §1
[9] = target: Proto-oncogene tyrosine-protein kinase Src (Homo sapiens) (UniProt P12931); assay: Inhibition of Src at 10 uM by HTRF assay relative to control; in short: as §1
[10] = target: Mitogen-activated protein kinase 8 (Homo sapiens) (UniProt P45983); assay: Inhibition of JNK1 at 10 uM by HTRF assay relative to control; in short: as §1
[11] = target: Focal adhesion kinase 1 (Homo sapiens) (UniProt Q05397); assay: Inhibition of FAK at 10 uM by HTRF assay relative to control; in short: as §1
[12] = target: Epidermal growth factor receptor (Homo sapiens) (UniProt P00533); assay: Inhibition of EGFR at 10 uM by HTRF assay relative to control; in short: as §1
[13] = target: 3-phosphoinositide-dependent protein kinase 1 (Homo sapiens) (UniProt O15530); assay: Inhibition of PDK1 at 10 uM by HTRF assay relative to control
[14] = target: Vascular endothelial growth factor receptor 2 (Homo sapiens) (UniProt P35968); assay: Inhibition of KDR at 10 uM by HTRF assay relative to control; in short: as §1
Sequence of Vascular endothelial growth factor receptor 2 (Homo sapiens) (P35968 whole entry): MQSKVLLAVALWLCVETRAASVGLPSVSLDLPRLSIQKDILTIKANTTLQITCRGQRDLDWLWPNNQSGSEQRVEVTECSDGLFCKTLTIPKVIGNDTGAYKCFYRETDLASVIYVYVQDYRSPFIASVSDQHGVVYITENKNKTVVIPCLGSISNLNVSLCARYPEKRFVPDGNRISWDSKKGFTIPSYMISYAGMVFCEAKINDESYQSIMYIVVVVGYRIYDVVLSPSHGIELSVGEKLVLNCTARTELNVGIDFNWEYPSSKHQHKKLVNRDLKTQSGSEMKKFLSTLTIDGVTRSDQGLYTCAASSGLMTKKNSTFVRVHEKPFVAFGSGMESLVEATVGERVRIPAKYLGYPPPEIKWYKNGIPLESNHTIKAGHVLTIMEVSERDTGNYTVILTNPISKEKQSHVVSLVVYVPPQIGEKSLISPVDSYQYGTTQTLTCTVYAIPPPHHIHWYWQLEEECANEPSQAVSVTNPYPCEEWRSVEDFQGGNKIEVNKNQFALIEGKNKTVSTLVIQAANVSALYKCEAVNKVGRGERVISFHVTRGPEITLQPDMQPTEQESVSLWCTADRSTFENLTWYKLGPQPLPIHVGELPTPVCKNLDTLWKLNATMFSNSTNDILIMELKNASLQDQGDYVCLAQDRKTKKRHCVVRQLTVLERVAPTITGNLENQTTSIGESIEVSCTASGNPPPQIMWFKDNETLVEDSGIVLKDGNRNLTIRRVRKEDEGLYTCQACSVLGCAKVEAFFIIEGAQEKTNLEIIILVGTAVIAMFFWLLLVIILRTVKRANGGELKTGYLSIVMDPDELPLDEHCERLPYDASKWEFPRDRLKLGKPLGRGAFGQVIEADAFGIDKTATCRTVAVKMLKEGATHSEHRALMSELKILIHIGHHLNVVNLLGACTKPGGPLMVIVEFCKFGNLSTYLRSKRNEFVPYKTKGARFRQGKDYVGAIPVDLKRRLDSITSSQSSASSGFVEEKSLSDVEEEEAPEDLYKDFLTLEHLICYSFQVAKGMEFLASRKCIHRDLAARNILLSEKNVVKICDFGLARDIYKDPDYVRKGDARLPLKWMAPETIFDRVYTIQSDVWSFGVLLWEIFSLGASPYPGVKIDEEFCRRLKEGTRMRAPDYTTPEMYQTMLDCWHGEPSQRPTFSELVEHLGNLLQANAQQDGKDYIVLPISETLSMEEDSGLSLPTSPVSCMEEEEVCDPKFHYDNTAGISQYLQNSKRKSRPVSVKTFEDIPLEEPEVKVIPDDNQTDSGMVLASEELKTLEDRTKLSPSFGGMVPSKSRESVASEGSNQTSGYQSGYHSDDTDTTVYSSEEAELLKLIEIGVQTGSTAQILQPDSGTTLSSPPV

Sequence of Mitogen-activated protein kinase 14 (Homo sapiens) (Q16539 whole entry): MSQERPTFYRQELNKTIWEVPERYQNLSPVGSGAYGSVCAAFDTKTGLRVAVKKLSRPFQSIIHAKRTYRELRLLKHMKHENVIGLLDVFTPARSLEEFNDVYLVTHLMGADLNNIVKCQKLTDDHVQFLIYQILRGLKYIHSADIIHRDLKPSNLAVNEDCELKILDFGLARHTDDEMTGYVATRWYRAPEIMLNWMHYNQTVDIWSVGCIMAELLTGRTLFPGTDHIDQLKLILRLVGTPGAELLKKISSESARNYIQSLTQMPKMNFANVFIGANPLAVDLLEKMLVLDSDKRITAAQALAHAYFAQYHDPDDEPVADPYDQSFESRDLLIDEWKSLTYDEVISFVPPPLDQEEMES
Sequence of Mitogen-activated protein kinase 8 (Homo sapiens) (P45983 whole entry): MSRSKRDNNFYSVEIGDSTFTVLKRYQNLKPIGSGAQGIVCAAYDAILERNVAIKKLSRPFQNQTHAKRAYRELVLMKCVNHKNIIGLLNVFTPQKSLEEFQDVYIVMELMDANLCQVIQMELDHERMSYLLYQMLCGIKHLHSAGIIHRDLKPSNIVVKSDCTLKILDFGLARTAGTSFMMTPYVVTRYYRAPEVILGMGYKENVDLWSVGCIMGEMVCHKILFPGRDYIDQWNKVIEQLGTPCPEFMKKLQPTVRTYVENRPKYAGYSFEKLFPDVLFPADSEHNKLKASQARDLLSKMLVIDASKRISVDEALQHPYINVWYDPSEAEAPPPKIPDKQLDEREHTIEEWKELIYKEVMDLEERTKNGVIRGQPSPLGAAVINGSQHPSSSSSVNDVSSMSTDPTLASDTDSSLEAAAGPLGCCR
Sequence of Tyrosine-protein kinase Lyn (Homo sapiens) (P07948 2-512 limits assumed): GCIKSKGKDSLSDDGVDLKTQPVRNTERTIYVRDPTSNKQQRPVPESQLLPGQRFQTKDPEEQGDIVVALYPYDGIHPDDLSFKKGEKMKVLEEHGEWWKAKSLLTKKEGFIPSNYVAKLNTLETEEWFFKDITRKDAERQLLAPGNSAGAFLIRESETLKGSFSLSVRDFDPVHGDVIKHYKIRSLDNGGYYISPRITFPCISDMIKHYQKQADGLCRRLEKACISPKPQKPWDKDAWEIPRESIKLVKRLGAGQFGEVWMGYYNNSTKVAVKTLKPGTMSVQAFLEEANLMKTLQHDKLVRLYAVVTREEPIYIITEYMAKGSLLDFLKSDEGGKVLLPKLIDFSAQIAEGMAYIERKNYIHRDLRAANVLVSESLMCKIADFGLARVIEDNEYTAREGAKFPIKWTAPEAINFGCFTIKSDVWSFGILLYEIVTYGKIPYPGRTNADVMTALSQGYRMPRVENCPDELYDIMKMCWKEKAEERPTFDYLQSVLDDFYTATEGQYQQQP
Sequence of Focal adhesion kinase 1 (Homo sapiens) (Q05397 2-1052 limits assumed): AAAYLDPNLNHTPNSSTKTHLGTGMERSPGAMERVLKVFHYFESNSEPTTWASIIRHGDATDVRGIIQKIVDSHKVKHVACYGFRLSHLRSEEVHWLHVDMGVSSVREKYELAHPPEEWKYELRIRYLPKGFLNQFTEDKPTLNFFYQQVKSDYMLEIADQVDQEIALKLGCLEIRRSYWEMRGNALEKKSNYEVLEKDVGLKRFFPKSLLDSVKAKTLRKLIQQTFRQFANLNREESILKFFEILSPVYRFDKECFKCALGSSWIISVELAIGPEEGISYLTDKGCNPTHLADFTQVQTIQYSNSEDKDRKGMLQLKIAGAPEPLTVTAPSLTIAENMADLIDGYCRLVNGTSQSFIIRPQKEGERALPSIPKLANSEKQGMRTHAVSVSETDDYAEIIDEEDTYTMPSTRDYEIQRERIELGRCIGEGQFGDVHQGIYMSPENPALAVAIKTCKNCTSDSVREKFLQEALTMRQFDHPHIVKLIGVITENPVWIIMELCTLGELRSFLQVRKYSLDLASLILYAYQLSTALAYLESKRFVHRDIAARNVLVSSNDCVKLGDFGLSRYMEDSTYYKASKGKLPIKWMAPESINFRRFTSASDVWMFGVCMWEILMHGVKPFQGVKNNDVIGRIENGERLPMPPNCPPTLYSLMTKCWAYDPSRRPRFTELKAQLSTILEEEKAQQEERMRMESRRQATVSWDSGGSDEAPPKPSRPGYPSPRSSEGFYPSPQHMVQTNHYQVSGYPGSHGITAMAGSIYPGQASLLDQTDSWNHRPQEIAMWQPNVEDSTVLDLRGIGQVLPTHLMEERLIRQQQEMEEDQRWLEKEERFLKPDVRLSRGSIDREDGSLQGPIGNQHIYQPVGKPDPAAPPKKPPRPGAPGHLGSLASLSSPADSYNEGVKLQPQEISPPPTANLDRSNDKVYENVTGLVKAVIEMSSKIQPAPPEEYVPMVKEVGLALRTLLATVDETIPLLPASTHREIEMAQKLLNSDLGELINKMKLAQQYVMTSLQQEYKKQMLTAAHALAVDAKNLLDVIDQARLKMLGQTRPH
Sequence of Tyrosine-protein kinase ABL1 (Homo sapiens) (P00519 whole entry): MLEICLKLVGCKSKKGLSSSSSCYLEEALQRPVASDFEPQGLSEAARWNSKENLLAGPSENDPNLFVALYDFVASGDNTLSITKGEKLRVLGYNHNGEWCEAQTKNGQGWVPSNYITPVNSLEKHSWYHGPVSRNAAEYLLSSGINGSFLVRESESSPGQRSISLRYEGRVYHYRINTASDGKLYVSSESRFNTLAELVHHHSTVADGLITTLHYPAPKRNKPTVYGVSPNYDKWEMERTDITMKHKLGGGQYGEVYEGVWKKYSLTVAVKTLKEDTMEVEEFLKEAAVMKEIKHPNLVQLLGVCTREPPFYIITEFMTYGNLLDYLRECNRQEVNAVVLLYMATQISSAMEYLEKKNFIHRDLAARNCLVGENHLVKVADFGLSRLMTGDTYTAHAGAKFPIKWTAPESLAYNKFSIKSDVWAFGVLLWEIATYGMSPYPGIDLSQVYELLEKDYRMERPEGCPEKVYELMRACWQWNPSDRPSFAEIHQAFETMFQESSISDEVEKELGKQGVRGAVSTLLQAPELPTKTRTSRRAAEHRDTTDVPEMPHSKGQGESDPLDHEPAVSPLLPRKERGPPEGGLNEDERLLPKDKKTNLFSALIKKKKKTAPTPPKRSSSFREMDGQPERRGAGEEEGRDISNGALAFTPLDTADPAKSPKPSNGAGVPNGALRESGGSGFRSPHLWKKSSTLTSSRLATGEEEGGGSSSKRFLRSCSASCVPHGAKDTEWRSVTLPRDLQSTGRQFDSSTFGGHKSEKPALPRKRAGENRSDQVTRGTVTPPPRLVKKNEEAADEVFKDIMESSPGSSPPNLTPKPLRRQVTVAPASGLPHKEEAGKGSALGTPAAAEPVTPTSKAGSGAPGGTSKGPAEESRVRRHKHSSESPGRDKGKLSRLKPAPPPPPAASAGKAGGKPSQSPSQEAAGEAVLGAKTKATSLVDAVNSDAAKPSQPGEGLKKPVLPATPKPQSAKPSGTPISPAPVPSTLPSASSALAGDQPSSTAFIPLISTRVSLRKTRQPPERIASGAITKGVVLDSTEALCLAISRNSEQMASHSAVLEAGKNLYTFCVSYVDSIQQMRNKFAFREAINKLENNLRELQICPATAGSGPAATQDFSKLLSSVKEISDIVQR

Structure (SMILES)	inhibition [1] [%]	inhibition [2] [%]	inhibition [3] [%]	inhibition [4] [%]	inhibition [5] [%]	inhibition [6] [%]	inhibition [7] [%]	inhibition [8] [%]	inhibition [9] [%]	inhibition [10] [%]	inhibition [11] [%]	inhibition [12] [%]	inhibition [13] [%]	inhibition [14] [%]
CN(C)CC(C)(C)CNC(=O)[C@@H]1CCCN1c1nccc(Nc2ccccc2)n1	0	5	4	1	2	0	13	0	0	0	4	0	10	5
Nc1nc(Nc2ccccc2)cc(N2CCC(C(=O)NCCc3ccccn3)CC2)n1	0	1	10	0	6	0	1	12	0	0	1	0	0	1
Nc1nc(Nc2ccc3ncsc3c2)cc(N2CCC[C@H]2C(=O)NCCc2cccc(I)c2)n1	7	4	0	2	2	0	13	10	0	0	4	0	7	17
O=C(c1nc(SCc2ccc(Cl)cc2)n2ccccc12)N1CCN(c2cc(Nc3cccc(Br)c3)ncn2)CC1	10	1	24	1	0	0	4	6	2	7	1	0	0	0
O=C(CN1CCN(c2ncnc3c2CN(Cc2ccccc2)CC3)CC1)Nc1cc(F)ccc1F	3	0	9	5	0	0	2	3	1	0	0	0	0	1
CN(C)CC(C)(C)CNC(=O)c1cccc(Nc2nccc(Nc3ccc4ncsc4c3)n2)c1	96	52	97	18	9	87	75	23	99	97	97	16	0	89
O=C(C1CCN(c2nccc(Nc3ccccc3)n2)CC1)N1CC[C@@H](O)C1	8	–	4	3	0	0	14	0	4	0	0	0	2	4

Second part, the compound after the results:

inhibition [1] [%]	inhibition [2] [%]	inhibition [3] [%]	inhibition [4] [%]	inhibition [5] [%]	inhibition [6] [%]	inhibition [7] [%]	inhibition [8] [%]	inhibition [9] [%]	inhibition [10] [%]	inhibition [11] [%]	inhibition [12] [%]	inhibition [13] [%]	inhibition [14] [%]	Structure (SMILES)
10	0	7	0	2	0	2	0	2	0	1	84	0	5	Cc1cccc(N(C)c2cc(Nc3cccc(C(=O)N(CC(C)C)CC(C)C)c3)ncn2)c1
11	2	33	6	0	0	9	0	8	0	17	0	0	11	Cc1cccc(Nc2nccc(Nc3cccc(C(=O)NCc4ccc(N(C)C)cc4)c3)n2)c1
13	0	4	2	1	0	18	2	1	4	5	62	1	8	COc1ccc(NC(=O)Cc2ccc(Nc3cc(N(C)c4cccc(C)c4)ncn3)cc2)cn1
11	3	3	4	0	0	9	0	4	0	9	97	0	0	Cc1cccc(N(C)c2cc(Nc3cccc(C(=O)NCc4ccc(N(C)C)cc4)c3)ncn2)c1
